Here are results for 1 compound from paper PMC7610535 (Nature chemical biology, 2020).

The test system of experiment [1] is IMR5 cells. Nature of the experiment: BrdU/PI flow cytometry, cell cycle distribution of IMR5 cells. In kind it is cell-based, human. To be noted: IMR5 cells without ectopic AURORA-A, 1 µM, 18 hours. The gist of the method: (§1)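 Cells were pulsed with 10 µM BrdU for 1 h, washed in ice-cold PBS and fixed overnight in 80% ethanol at −20 °C. After a 1% BSA/PBS-T wash, they were stained 30 min at 37 °C with RNase A (24 µg/ml) and propidium iodide (54 µM), then analysed by flow cytometry. For IMR5, the EtOH-treated cells of the doxycycline-inducible line served as the non-overexpressing cells.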
On the technique in general: A flow cytometer gives signals particle by particle.

Experiment [2] addresses T1, AURORA-A (Homo sapiens, UniProt O14965).
T1 sequence (O14965 1-403): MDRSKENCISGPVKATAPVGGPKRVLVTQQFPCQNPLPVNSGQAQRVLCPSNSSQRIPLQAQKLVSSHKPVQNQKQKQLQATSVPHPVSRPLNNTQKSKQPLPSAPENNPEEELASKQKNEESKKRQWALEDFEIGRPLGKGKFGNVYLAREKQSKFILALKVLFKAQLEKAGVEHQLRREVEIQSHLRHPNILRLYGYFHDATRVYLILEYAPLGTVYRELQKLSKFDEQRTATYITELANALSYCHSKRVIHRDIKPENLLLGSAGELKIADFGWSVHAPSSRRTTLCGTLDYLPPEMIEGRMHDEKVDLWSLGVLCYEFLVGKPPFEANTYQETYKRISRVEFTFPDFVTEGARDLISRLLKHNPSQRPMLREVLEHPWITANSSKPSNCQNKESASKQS
The experiment is described as follows: Immunoblot of AURORA-A in compound-treated MV4-11 cells. In kind it is cell-based. In general terms: A western blot detects proteins with antibodies after separation by electrophoresis.

The target of experiment [3] is T1, AURORA-A. The experiment is described as follows: AURORA-A-NanoLuc target engagement assay. In kind it is binding. The note with it: AURORA-A vs AURORA-B, depending on experimental conditions (BRET, Kinobeads). For orientation: In BRET a luciferase serves as donor, and the signal depends on an acceptor being close.
Experiment [4] has as its target AK2 (Homo sapiens, UniProt P54819). Nature of the experiment: Kinobead selectivity profiling: AK2. In kind it is binding.
Experiment [5] deals with MV4-11 cells. Nature of the experiment: BrdU/PI flow cytometry, cell cycle distribution of MV4-11 cells. Type of experiment: cell-based, human. To be noted: 1 µM, 12 hours. An outline of the steps:
as §1

As for `COc1cc(Nc2ncc3c(n2)-c2ccc(Cl)cc2C(c2c(F)cccc2OC)=NC3)ccc1C(=O)O` [Alisertib, alisertib, reference compound], the cell cycle distribution entry in experiment [1] is reported as “led to G2/M arrest”; in experiment [5], “almost all cells arrested in G2/M”. The “reduction of steady-state AURORA-A levels (in words)” value in experiment [2] is reported as “did not decrease AURORA-A levels, but instead substantially increased it”. For the same compound, the “difference of affinities for AURORA-A and AURORA-B” value in experiment [3] is 3- to 50 fold. Also, in experiment [4], the affinity, expressed as Kd, was 0.215 µM.
